Measurements taken from ChEMBL document CHEMBL4513216, “Probing the Open Global Health Chemical Diversity Library for Multistage-Active Starting Points for Next-Generation Antimalarials” (ACS Infect Dis, 2020).

Test: Toxicity liver stage against HepG2, at 10uM
Type: cell-based
Design: test concentration 10 uM, cell line HepG2-A16-CD81EGFP
Details: human, HepG2-A16-CD81EGFP cells; read-out: INHIBITION
Method in brief: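 Uninfected HepG2-A16-CD81EGFP cells, 3 × 10^3 per well, 1536-well, plated on prespotted compound at 10 μM final, parasite-free screening media added to match infected plates; puromycin 10 μM positive, DMSO 0.5% negative; run in parallel with 48 h PbLuc assay at 37 °C, 5% CO2; viability by CellTiter-Glo luminescence, normalized to controls.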

Row | SMILES | cytotoxicity at 10 µM
1 | CCC1(C)Cc2ccccc2-c2nc(NCCO)nc(O)c21 (stereo unspecified) | 4.1%
2 | CC(C)(C)c1coc([C@@H]2COCCN2Cc2ncc[nH]2)n1 | 2.61%
3 | CC(=O)N1CC=C(n2c(=O)[nH]c3ccccc32)CC1 | 1.73%
4 | Cc1cc(=O)[nH]c(-n2nc(-c3cccs3)cc2N)n1 | 4.57%
5 | CC(C)CN1C[C@@H]2C(=O)NC3(CCN(C(=O)c4cccnc4)CC3)[C@@H]2C1 | 5.53%
6 | O=C(c1cc(F)cc(F)c1)N1C[C@H]2CNC[C@H]2C1 | 2.91%
7 | Cc1noc(C)c1CN1CCOC2(CCCN(c3ccccn3)C2)C1 (stereo unspecified) | 11.6%
8 | O=C(NC1CC1)[C@H]1CC[C@@H]2[C@@H](CCN2Cc2ccsc2)O1 | 1.42%
9 | Cn1nnc2c1C(COCC1CC1)CN(C(=O)Cc1cccs1)C2 (stereo unspecified) | 3.88%
10 | CC(C)N(C)[C@@H]1CCN(C(=O)[C@H]2CCCO2)[C@H]1Cc1cnn(C)c1 | 0.428%
11 | CN(Cc1cn2c(n1)CN(C(N)=O)CC2)Cc1ccco1 | -5.67%
12 | COc1ccc(C2=C(C)C(N3CCc4ccccc4C3)=NS2(=O)=O)cc1 | -6.34%
13 | CN(C)S(=O)(=O)N1CCC(Oc2cnccn2)CC1 | 1.65%
14 | CSc1ncn(-c2nc(N(C)C)nc(N(C)C)n2)n1 | -3.54%
15 | Cc1ccc(NC(=O)C(C)n2ccc(C(F)(F)F)n2)nc1 (stereo unspecified) | 9.6%
16 | Cc1nn(C)c(C)c1CN1CCNCC1 | 4.68%
17 | CCn1cc(Cl)c(C(=O)Nc2ccc3c(c2)C(C)(C)C(=O)N3C)n1 | 9.21%
18 | Cc1cc(=O)n(CC(=O)NCC2CCCO2)c(-c2ccccc2)n1 (stereo unspecified) | -14.6%
19 | COc1ccc(OCCc2nnc(NC(C)=O)s2)cc1 | 0.0869%
20 | Nc1nccc(C2CN(Cc3ccc(-c4ccccc4C(=O)O)o3)C2)n1 | 5%
21 | O=C(O)c1cccc(CN2CCCC(c3ccn[nH]3)C2)c1 (stereo unspecified) | 3.98%
22 | O=C(CC1CCN(c2cccnn2)CC1)Nc1cccnc1 | 3.72%
23 | CN1CCN(C(=O)c2ccccc2)CC(Cc2cc(N(C)C)ncn2)C1 (stereo unspecified) | 2%

Row | SMILES | cytotoxicity at 10 µM
24 | COCC(=O)N1C[C@@H](c2cccc(F)c2)[C@H]2[C@H]1CCCCCN2C(C)=O | 4.22%
25 | Cc1nn(C)c(C)c1-c1cnc(CC2CCNCC2)cn1 | -13.7%
26 | CC(C)N1CCCC(CNC(=O)Cc2csc(-c3cccnc3)n2)C1 (stereo unspecified) | -51.5%
27 | Cn1cc(S(=O)(=O)N2CCCC(Cn3cncn3)C2)cn1 (stereo unspecified) | 2%
28 | CSCC(=O)NC(Cc1ccc(C)cc1)c1ccccn1 (stereo unspecified) | 1.23%
29 | CCCN1CCC(NCc2cccc(CN3CCOC(C)C3)c2)CC1 (stereo unspecified) | -13%
30 | CN(C)c1ncccc1NC(=O)COCC1CC1 | -4.69%
31 | CCC(=O)N(c1ccc(C(=O)OC)cc1C)C(C)C | 0.814%
32 | Cc1csc(C2(NCCC(=O)N3CCOCC3)CCCC2)n1 | -11.4%
33 | CN1CCN(C2CCN(C(C(N)=O)c3ccccc3)CC2)C1=O (stereo unspecified) | -4.29%
34 | Cc1ccc(CNC(=O)N2CCN(C(C)c3cccnc3)CC2)cn1 (stereo unspecified) | -2.11%
35 | CNC(=O)CSC(C)c1ccc(Br)cc1 (stereo unspecified) | -5.71%
36 | COC(C)C(=O)Nc1cc(C(=O)N2CCSCC2)ccc1C (stereo unspecified) | 6.83%
37 | CS(=O)(=O)NC1CCCN(C(=O)Nc2cccnc2N2CCCC2)C1 (stereo unspecified) | -131%
38 | CC(C)c1nnc2n1CCN(C(=O)c1cn(-c3ccccc3)nn1)C2 | -144%
39 | COc1c(C2CCCN2C(=O)c2cc(C3CC3)on2)c(C)nn1C (stereo unspecified) | -2.87%
40 | Cc1ccc(N2CCCC(NC(=O)C(C)(C)C#N)C2=O)cc1 (stereo unspecified) | -2.42%
41 | Cc1ccc(S(=O)(=O)NC(=O)C2(c3ccccc3)CCC2)c(C)c1 | 13.5%
42 | Cc1ccc(S(=O)(=O)N(CCO)C2CC2)cc1N(C)C | -8.91%
43 | CC(=O)N1CCN(C(=O)CCc2cc(Br)cs2)CC1 | -9.74%
44 | COC(=O)N1CCCN(C(=O)NC2CCc3ccccc3C2)CC1 (stereo unspecified) | -1.14%
45 | O=C(COc1cccc(Br)c1)N1CCN(c2nccs2)CC1 | -1.53%
46 | Cc1ncsc1C(=O)N1CCCC(c2noc(C(C)C)n2)C1 (stereo unspecified) | -2.04%

Row | SMILES | cytotoxicity at 10 µM
47 | COCCN(Cc1ccc(F)cc1Cl)C(=O)c1ccncc1 | -5.69%
48 | COCc1cncc2c1CCN(C(=O)c1cscn1)C2 | -104%
49 | CC(C)CN1C[C@@H]2CN(c3cnccn3)C[C@@H]2C1=O | -91.6%
50 | CS(=O)(=O)NC[C@]12COC[C@H]1CN(C(=O)N1CCCC1)C2 | -109%
51 | Cc1nccc(NCc2cc3n(n2)CCCN(C(=O)C2CCC2)C3)n1 | -128%
52 | Cn1cc(CN(C(=O)c2ccc(O)c(Cl)c2)C2CC2)cn1 | 5.17%
53 | OCC1(O)CCCN(Cc2nnc(-c3ccccc3)o2)CC1 (stereo unspecified) | -3.69%
54 | O=C(O)c1ccnc(-c2ccnc(COc3ccc(Cl)cc3)n2)c1 | -6.67%
55 | Cc1ncsc1C(=O)N[C@@H](Cc1ccccc1)C(N)=O | -44.9%
56 | CN1CCCC2(CCN(C(=O)Cn3ncc4ccccc4c3=O)C2)C1=O (stereo unspecified) | 1.57%
57 | CC(Nc1nccc(CCC(F)(F)F)n1)c1nc(-c2ccccn2)no1 (stereo unspecified) | -6.43%
58 | COc1cccc(S(=O)(=O)N2C[C@@H](N(C)C)[C@H](C(C)C)C2)c1 | -51.2%
59 | COCC1(NC(=O)C(c2ccc(F)cc2)N(C)C)CCCC1 (stereo unspecified) | -44.9%
60 | CC(C)N1CCC(N2CCCC(C(=O)NCC3(O)CCCCC3)C2)CC1 (stereo unspecified) | 2.59%
61 | c1nc(N2CCCC2)ncc1CN1CCCC(CN2CCCCC2)C1 (stereo unspecified) | -5.45%
62 | COCCn1ccnc1C1CCCN(c2cnccn2)C1 (stereo unspecified) | 3.23%
63 | CCCn1cc(C(=O)NC(C(=O)O)c2ccccc2C(F)(F)F)c(C)n1 (stereo unspecified) | -50.2%
64 | O=C(NCCCn1cccn1)C1CCC(=O)N(CC2CCCCC2)C1 (stereo unspecified) | -0.312%
65 | O=C1CC2(CCN(Cc3ccc(-c4ccccc4)s3)C2)C(=O)N1 (stereo unspecified) | -0.745%
66 | Clc1ccc(N2CCC(C3CCN(Cc4cccnc4)CC3)C2)nc1 (stereo unspecified) | 13.5%
67 | Cc1cc(CN2CC3(CCN(C(=O)C4CC4)CC3)CC2C(=O)O)oc1C (stereo unspecified) | 1.1%
68 | CC(C)c1cc(N2CCCC3(CCN(C)C3)C2)ncn1 (stereo unspecified) | -7.36%
69 | NC(=O)CN1CC2(CCC1=O)CCN(Cc1cc(F)ccc1Cl)CC2 | 18.6%

Row | SMILES | cytotoxicity at 10 µM
70 | CC(C)N1CCC(Cc2cc(-c3cccc(C(=O)O)c3)ncn2)C1 (stereo unspecified) | 3.01%
71 | C[C@]1(O)CCN(Cc2cncs2)C[C@@H]1Oc1cccc(F)c1 | 6.06%
72 | CC(C)c1nc(C2CCCN2Cc2ccon2)no1 (stereo unspecified) | -3.5%
73 | Cc1cccc(C(=O)NCc2ccccc2)n1 | -4.83%
74 | CC(C)C(Sc1nnnn1C1CC1)C(=O)NCc1ccccc1 (stereo unspecified) | -3.46%
75 | Cc1oc(C(=O)O)cc1S(=O)(=O)Nc1cc(F)ccc1F | -7.66%
76 | CCc1nnc(CN2CCCCC2Cn2cncn2)o1 (stereo unspecified) | -1.1%
77 | Cc1ncc2c(n1)CN(Cc1nc(-c3ccsc3)no1)CC2 | -1.33%
78 | CC1CN(CC(=O)N2CCOCC2)CCN1Cc1nccn1C (stereo unspecified) | -15.6%
79 | CCOc1cc(C)nc(N2CCN(C(=O)CN(C)C3CC3)CC2)n1 | 5.05%
80 | CC(Cc1ccco1)NC(=O)Nc1ccc(N2CCCC2)nc1 (stereo unspecified) | -3.31%
81 | CC(Cn1cccn1)NC(=O)NCCc1ccsc1 (stereo unspecified) | -14.8%
82 | COc1ccsc1C(=O)N1CCCC(n2cncn2)C1 (stereo unspecified) | 4.6%
83 | Cc1nc(CN2CCCC(c3cc(C(F)(F)F)[nH]n3)C2)cs1 (stereo unspecified) | -4.95%
84 | Cc1ccc(OCCN(C)C(=O)NC(C)c2nncn2C)cc1 (stereo unspecified) | -9.77%
85 | Cc1cnn(CC2CN(CCc3ccccn3)CCO2)c1 (stereo unspecified) | -4.98%
86 | Cc1ccc(-c2nc(CN3CCCCC3Cn3cncn3)no2)cc1 (stereo unspecified) | -0.403%
87 | COc1cccc(C(=O)N2CCC(Nc3ccc(C)nn3)CC2)c1 | -2.24%
88 | Cn1ncc2c(NCC3CCCN3c3cccnn3)ncnc21 (stereo unspecified) | -11.9%
89 | CC(C)c1nc(CN2CCN(CC(O)c3ccccc3)CC2)no1 (stereo unspecified) | -3.6%
90 | O=C(c1cnc(-c2cccs2)s1)N1CCCC(n2ccnc2)C1 (stereo unspecified) | -12.8%
91 | COc1c(CNC2CCc3cc(C)ccc32)c(C)nn1C (stereo unspecified) | -0.0225%
92 | O=C(c1ccc2c(c1)COC2)N1CCCN(Cc2cscn2)CC1 | 0.0102%

Row | SMILES | cytotoxicity at 10 µM
93 | Cn1ccnc1CN1CCN(CC(O)c2cc(F)ccc2F)CC1 (stereo unspecified) | -13.8%
94 | O=C(CCc1ccccn1)N1CCCN(C(=O)CC2CCCC2)CC1 | -0.546%
95 | CCOc1ccc(CC(CNC(=O)c2ccc(C)s2)C(N)=O)cc1 (stereo unspecified) | -3.85%
96 | Cc1cnc(CN2CCOC(CN(C)c3cccnn3)C2)cn1 (stereo unspecified) | 3.64%
97 | Cc1cc(C(=O)N2CCC(Nc3cccnn3)CC2)no1 | -0.0225%
98 | Cc1nn(C)c(C)c1C1CCCN1Cc1nc(C2CC2)no1 (stereo unspecified) | -6.68%
99 | CCc1nc(CN(C)C2CCN(CCS(C)(=O)=O)C2)no1 (stereo unspecified) | 4.45%
100 | COc1cc(C(=O)N2CCCS2(=O)=O)cc(Cl)c1OC | 2.31%
101 | CCc1nc(C2CCCN(C(=O)c3ccc4[nH]nnc4c3)C2)no1 (stereo unspecified) | 2.67%
102 | OCC1CCC2(CC1)CN(Cc1ccccn1)Cc1ccccc1O2 (stereo unspecified) | 5.35%
103 | CC(C)N(C)Cc1cnc2n1CCN(Cc1ccsc1)C2 | 1.96%
104 | c1cc(CN2CCc3ncc(CN4CCCCC4)n3CC2)cs1 | -5.21%
105 | O=C1[C@@H]2CN(Cc3ccccn3)C[C@H]2CCN1c1cncnc1 | -115%
106 | CC(C)Nc1nc2c(cc1C(=O)O)CCN(Cc1ccsc1)CC2 | 0.676%
107 | COc1ccc(CN2CCC3(CC(=O)N(c4cccc(F)c4)C3)C2)cc1 (stereo unspecified) | -137%
108 | O=C(NCC1CCOCC1)[C@@H]1C[C@@H]2[C@@H](CCN2Cc2nccs2)O1 | 0.11%
109 | COCC1CN(Cc2ccc(C)s2)Cc2nnn(C)c21 (stereo unspecified) | 5.17%
110 | CN(C)[C@@H]1CCN(C(=O)NC2CCCC2)[C@H]1Cc1cnn(C)c1 | -0.336%
111 | NC(=O)NCC(=O)N1C[C@@H]2CC[C@H]1CN(C1Cc3ccccc3C1)C2 | 15.3%
